SKN-1 block: suppressors of acrylamide-induced Pgst-4::GFP reporter in worms, primary screen, SKN-1 inhibitor project, whole organism, uHTS, GFP/RFP fluorescence ratio, strain VP596. C. elegans VP596 Pgst-4::GFP/RFP ratio, 24 h. AID 624304, 2012. 360,000 compounds, 0.49% hits. inhibition, % at 21.8 µM;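 active = interference check ratio from 0.5 to 1.5 plus GFP to RFP signal ratio inhibition reaching or exceeding a fixed threshold, cut at about 30% in these data, passing the limit was not always enough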
iPSC survival up: enhancers of single-cell hiPSC survival, primary screen, ATPlite luminescence | survival enhancement, % at 20 µM | 360,000 compounds, 0.044% hits | 100% = ROCK inhibitor wells, 0% = DMSO | AID 602274, 2012; in the data active = survival enhancement above about 18%;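 also: cells exposed to compounds for 16 hours before the ATP read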
MT1-MMP act inh: blockers of MT1-MMP proenzyme processing, primary screen, HT1080 RFP-PRO-GFP cells, GFP/RFP fluorescence; GFP/RFP ratio change, % at 20 µM; AID 651647, 2012; Matrix metalloproteinase-14 (Homo sapiens), P50281; GFP/RFP ratio fluorescence, overnight; percent of plate control window, DMSO zero; 360,000 compounds, 0.061% hits;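 active = GFP/RFP ratio change of at least 30% with cell ATP level not reduced by more than half and red fluorescence within 50% of control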
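Read-out: GFP/RFP fluorescence ratio; Test system: RFP-PRO-GFP reporter HT1080 cells; Compound dosing: single-point 20 µM compound, 1% DMSO; Times: overnight compound exposure at 37 °C.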
NRP1-CendR mod: modulators of CendR peptide binding to NRP-1, primary screen, biochemical, fluorescence polarization, uHTS. 360,000 compounds, 0.85% hits. Neuropilin-1 (Homo sapiens), O14786. FAM-RPARPAR peptide binding to NRP-1. inhibition, % at 25 µM;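 active = inhibition or corrected inhibition above about 18%, plus a signal ratio from 0.5 to 1.5, limit read from the data, passing the limit was not always enough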
Target sequence (O14786 whole entry, looked up): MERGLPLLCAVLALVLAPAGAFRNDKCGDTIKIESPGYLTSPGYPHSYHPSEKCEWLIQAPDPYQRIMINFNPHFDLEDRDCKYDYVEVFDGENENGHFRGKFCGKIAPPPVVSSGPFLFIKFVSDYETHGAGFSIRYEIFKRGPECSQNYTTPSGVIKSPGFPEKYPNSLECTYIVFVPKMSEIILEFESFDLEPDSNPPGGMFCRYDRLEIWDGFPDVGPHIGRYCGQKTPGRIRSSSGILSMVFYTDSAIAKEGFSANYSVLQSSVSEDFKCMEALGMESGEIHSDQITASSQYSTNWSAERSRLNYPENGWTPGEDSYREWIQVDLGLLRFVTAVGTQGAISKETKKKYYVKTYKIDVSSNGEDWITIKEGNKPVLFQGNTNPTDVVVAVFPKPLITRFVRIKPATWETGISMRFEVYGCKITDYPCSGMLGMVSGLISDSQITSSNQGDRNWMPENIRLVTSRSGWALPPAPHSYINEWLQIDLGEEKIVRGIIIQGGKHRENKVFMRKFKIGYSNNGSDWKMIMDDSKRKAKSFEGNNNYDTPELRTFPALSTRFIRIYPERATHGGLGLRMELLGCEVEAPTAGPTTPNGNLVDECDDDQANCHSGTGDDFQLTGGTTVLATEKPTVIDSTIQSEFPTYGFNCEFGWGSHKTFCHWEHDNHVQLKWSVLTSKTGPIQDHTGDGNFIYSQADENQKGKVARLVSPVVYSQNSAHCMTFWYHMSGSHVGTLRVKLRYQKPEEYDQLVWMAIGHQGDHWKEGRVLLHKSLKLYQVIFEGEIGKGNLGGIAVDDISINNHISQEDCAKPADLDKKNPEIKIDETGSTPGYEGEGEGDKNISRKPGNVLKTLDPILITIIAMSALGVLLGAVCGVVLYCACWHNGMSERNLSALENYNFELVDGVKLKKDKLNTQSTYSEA
Hits are given with their value. Compounds with a hit are over-represented: about 1.4% of the library has one in this group of screens.

How did Cn1c(=O)c(-c2ccccc2)nn2c3ccccc3nc12 do in these assays?
SKN-1 block: inactive; iPSC survival up: inactive; MT1-MMP act inh: inactive; NRP1-CendR mod: inactive

How did Cc1ccc(-c2c(C(=O)NC(C)C)oc(=O)c3ccccc23)cc1 do in these assays?
SKN-1 block: inactive; iPSC survival up: inactive; MT1-MMP act inh: inactive; NRP1-CendR mod: inactive

Results for O=C(c1ccc(-c2cccc(Cl)c2)o1)N1CCN(c2ccc([N+](=O)[O-])cc2)CC1 ?
SKN-1 block: inactive; iPSC survival up: inactive; MT1-MMP act inh: inactive; NRP1-CendR mod: 29

How did CC(/C=N/Nc1ncc(C)c(=O)[nH]1)=C\c1ccccc1 do in these assays?
SKN-1 block: 41; iPSC survival up: inactive; MT1-MMP act inh: inactive; NRP1-CendR mod: inactive

Results for O=C(C1CCN(S(=O)(=O)c2ccc(Cl)s2)CC1)N1CCN(c2ccccc2)CC1 ?
SKN-1 block: inactive; iPSC survival up: inactive; MT1-MMP act inh: inactive; NRP1-CendR mod: 27.6

How did C/C(=N\NC(=O)c1c[nH]c2ccccc12)c1ccc(C)s1 do in these assays?
SKN-1 block: inactive; iPSC survival up: inactive; MT1-MMP act inh: inactive; NRP1-CendR mod: inactive

Results for CC(C)(CO)NC(=O)CC1C(=O)NCCN1CC(c1ccccc1)c1ccccc1 (stereo not drawn) ?
SKN-1 block: inactive; iPSC survival up: inactive; MT1-MMP act inh: inactive; NRP1-CendR mod: inactive

How did COc1ccc(C2=CC(=O)CCC2)cc1 do in these assays?
SKN-1 block: inactive; iPSC survival up: inactive; MT1-MMP act inh: inactive; NRP1-CendR mod: 39.7

What do the screens show for `CCCCCOc1ccc(Br)cc1CSC(=N)N`?
SKN-1 block: inactive; iPSC survival up: inactive; MT1-MMP act inh: inactive; NRP1-CendR mod: 35

How did O=C(NCc1ccccc1)c1cccc2c(-c3cccnc3)coc12 do in these assays?
SKN-1 block: inactive; iPSC survival up: inactive; MT1-MMP act inh: inactive; NRP1-CendR mod: inactive

What do the screens show for `CC/C(=N\NC(=O)c1c[nH]c2ccccc12)c1cccs1`?
SKN-1 block: inactive; iPSC survival up: inactive; NRP1-CendR mod: 30

Results for O=C(COC(=O)Cn1c(C(F)(F)F)nc2ccccc21)Nc1ccc2c(c1)OCCO2 ?
SKN-1 block: inactive; iPSC survival up: inactive; NRP1-CendR mod: inactive

Results for COc1ccc(OC)c(CN2CCN(Cc3cc(OC)c(OC)c(OC)c3)CC2)c1 ?
SKN-1 block: inactive; iPSC survival up: inactive; MT1-MMP act inh: inactive; NRP1-CendR mod: inactive

How did Cc1ccc(C(=O)Nc2ccccc2C(=O)Nc2ccccn2)cc1Cl do in these assays?
SKN-1 block: inactive; iPSC survival up: inactive; MT1-MMP act inh: inactive; NRP1-CendR mod: 28

Results for O=c1[nH][nH]c2c(N=Cc3ccccc3O)ccc(F)c12 ?
SKN-1 block: 41.7; iPSC survival up: inactive; MT1-MMP act inh: inactive; NRP1-CendR mod: inactive

How did CCN(CC(=O)Nc1ccc(OC)cc1)CC(=O)Nc1cccc(S(=O)(=O)N2CCOCC2)c1 do in these assays?
SKN-1 block: inactive; iPSC survival up: inactive; MT1-MMP act inh: inactive; NRP1-CendR mod: 34

Results for C[C@H]1CN=C(N(C)C)N1CCCC1CCCC1 ?
SKN-1 block: inactive; iPSC survival up: inactive; MT1-MMP act inh: inactive; NRP1-CendR mod: inactive

How did Cc1cccc(CNC(=O)C2CCC(=O)N(C3CCCC3)C2)c1 (stereo not drawn) do in these assays?
SKN-1 block: inactive; iPSC survival up: inactive; MT1-MMP act inh: inactive; NRP1-CendR mod: inactive

Results for CSc1ccc(C2Nc3ccccc3-c3cc(C)nn32)cc1 (stereo not drawn) ?
SKN-1 block: 44; iPSC survival up: inactive; MT1-MMP act inh: inactive; NRP1-CendR mod: inactive

What do the screens show for `OCCC1CCCCN1CC(O)COCc1ccc(Cl)cc1` (stereo not drawn)?
SKN-1 block: inactive; iPSC survival up: inactive; MT1-MMP act inh: inactive; NRP1-CendR mod: 21.2

How did CC1CCN(CCCNC(=O)c2ccc(CS(=O)(=O)Cc3ccccc3F)o2)CC1 do in these assays?
SKN-1 block: inactive; iPSC survival up: inactive; MT1-MMP act inh: inactive; NRP1-CendR mod: inactive

Results for C[C@@H](NC(=O)c1nc[nH]c1C(=O)NCc1ccccc1)c1ccccc1 ?
SKN-1 block: inactive; iPSC survival up: inactive; MT1-MMP act inh: inactive; NRP1-CendR mod: 26

Results for CN(CC(=O)NCCc1ccccc1)S(=O)(=O)c1ccc(Br)s1 ?
SKN-1 block: 37; iPSC survival up: inactive; MT1-MMP act inh: inactive; NRP1-CendR mod: inactive

What do the screens show for `COc1ccc(CCNC(=O)COc2nsnc2N2CCOCC2)cc1OC`?
SKN-1 block: 40; iPSC survival up: inactive; MT1-MMP act inh: inactive; NRP1-CendR mod: inactive

How did COC(=O)c1[nH]c(C)c(/C(O)=C2\C(=O)C(=O)N(CCCN3CCOCC3)C2c2ccccn2)c1C (stereo not drawn) do in these assays?
SKN-1 block: 38; iPSC survival up: inactive; MT1-MMP act inh: inactive; NRP1-CendR mod: inactive

How did CC(=O)c1ccc(S(=O)(=O)Oc2ccc(-c3ccc(C(=O)O)cc3)cc2)cc1 do in these assays?
SKN-1 block: inactive; iPSC survival up: inactive; MT1-MMP act inh: inactive; NRP1-CendR mod: 26

What do the screens show for `Cc1ccc(C(C)NC(=O)c2c(-c3ccccc3)noc2C)cc1C` (stereo not drawn)?
SKN-1 block: inactive; iPSC survival up: inactive; MT1-MMP act inh: inactive; NRP1-CendR mod: inactive

What do the screens show for `O=C(NCC1CC1)c1ccc(-c2cn[nH]c2)c2ccoc12`?
SKN-1 block: 35.0; iPSC survival up: 42.6; MT1-MMP act inh: inactive; NRP1-CendR mod: inactive

How did OCC[C@@H]1C[C@H](O)[C@@H](O)[C@@]2(CCCCO2)O1 do in these assays?
SKN-1 block: inactive; iPSC survival up: inactive; MT1-MMP act inh: inactive; NRP1-CendR mod: 27.2

How did CCN1CCCn2c1nc1c2c(=O)n(C)c(=O)n1C do in these assays?
SKN-1 block: inactive; iPSC survival up: inactive; MT1-MMP act inh: inactive; NRP1-CendR mod: inactive

How did Cc1cccc(NC(=O)C2CCN(C(=O)NCc3ccccc3)CC2)c1C do in these assays?
SKN-1 block: inactive; iPSC survival up: inactive; MT1-MMP act inh: inactive; NRP1-CendR mod: inactive

What do the screens show for `CC(C)CN(C(=O)COC(=O)CNC(=O)c1ccc(Cl)cc1)C1CCS(=O)(=O)C1` (stereo not drawn)?
SKN-1 block: inactive; iPSC survival up: inactive; MT1-MMP act inh: inactive; NRP1-CendR mod: inactive

What do the screens show for `CC1CCCN(CCCNC(=O)c2ccc(CS(=O)(=O)c3c(Cl)cccc3Cl)o2)C1` (stereo not drawn)?
SKN-1 block: inactive; iPSC survival up: inactive; MT1-MMP act inh: inactive; NRP1-CendR mod: inactive

What do the screens show for `Cc1ccc(F)c(S(=O)(=O)NC(=O)C2(C)CCN2C(=O)c2ccc(C3CCCCC3)cc2)c1` (stereo not drawn)?
SKN-1 block: inactive; iPSC survival up: inactive; MT1-MMP act inh: inactive; NRP1-CendR mod: 26.5

Results for Nc1ccc2oc(-c3ccccn3)nc2c1 ?
SKN-1 block: inactive; iPSC survival up: inactive; MT1-MMP act inh: inactive; NRP1-CendR mod: inactive

What do the screens show for `CC1CCCCN1C(=O)c1cc(F)c(F)cc1Cl` (stereo not drawn)?
SKN-1 block: inactive; iPSC survival up: inactive; MT1-MMP act inh: inactive; NRP1-CendR mod: inactive
